Measurements reported in ChEMBL document CHEMBL5150021, “Identification of 5-(Aryl/Heteroaryl)amino-4-quinolones as Potent Membrane-Disrupting Agents to Combat Antibiotic-Resistant Gram-Positive Bacteria” (J Med Chem, 2022).
Converted amounts (≈) assume the structure as drawn. The source made the active and inactive calls. No cut-off for these calls is given here.

Experiments:
[1] = Cytotoxicity against sheep erythrocytes assessed as reduction in cell viability; format: toxicity, cell-based, Ovis aries, Erythrocyte
How it was run: (§1)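 4% sheep erythrocytes mixed 1:1 with twofold serial compound dilutions in PBS, incubated stationary 1 h at 37 °C, then centrifuged at 500g for 5 min. Supernatant A540 is measured and percent hemolysis is calculated relative to DMSO vehicle (0%) and Triton X-100 (100%). Triplicate, mean ± SD.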

[2] = Therapeutic index, ratio of CC50 for Cytotoxicity against sheep erythrocytes to MIC for antibacterial activity against methicillin resistant Staphylococcus aureus FPR3757; format: toxicity
How it was run: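 Ratio of erythrocyte CC50 to MRSA FPR3757 MIC. For hemolysis, 4% washed sheep erythrocytes were mixed 1:1 with twofold compound dilutions in PBS and incubated 1 h at 37 °C. Supernatant A540 was read after centrifugation and normalized between DMSO and Triton X-100 (100% lysis). Triplicates. Highest concentration tested: 32 μg/mL.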

Erythrocyte = assay: Hemolytic activity in sheep erythrocytes at 32 ug/ml incubated for 1 hr; format: toxicity, cell-based, Ovis aries; details: dose 32 µg/ml; how it was run: as §1
Staphylococcus aureus [3] = assay: Antibacterial activity against methicillin resistant Staphylococcus aureus FPR3757 assessed as inhibition of bacterial growth incubated for 24 hrs by CLSI based method; format: functional; details: read-out: MIC100
How it was run: (§2)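 It was mixed 1:1 with twofold serial compound dilutions and incubated stationary at 37 °C for 24 h. MIC was the lowest concentration giving complete inhibition of observable growth, with an oxacillin control.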

[4] = Kinetic aqueous solubility of the compound in DPBS at pH 7.4 at 100 ug/ml measured after 6 hrs by LC-MS/MS analysis; format: physicochemical; details: DPBS, pH 7.4, dose 100 µg/ml, read-out: Kinetic_solubility
[5] = Protein binding in human plasma at […] incubated for 4 hrs under shaking condition by LC-MS/MS based equilibrium dialysis method; format: ADME, cell-free
How it was run: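 Rapid equilibrium dialysis (8k MWCO). Compound is spiked into human plasma at 10 μg/mL and dialysed against DPBS pH 7.4 with shaking for 4 h at 37 °C. Matrices are matched, proteins precipitated with methanol containing internal standard, and both chambers quantified by LC-MS/MS against a calibration curve. Percent free and bound are calculated from chamber concentrations.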

Vero [6] = assay: Cytotoxicity against African green monkey Vero cells assessed as increase in LDH release at 30 uM incubated for 24 hrs relative to control; format: toxicity, cell-based; details: chlorocebus sabaeus
How it was run: (§3)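 Confluent Vero cells (maintained in RPMI 1640 + 10% FBS, 37 °C, 5% CO2) exposed to compound at 0.47–30 μM (twofold dilutions) in serum-free medium for 24 h at 37 °C. LDH in supernatant is measured colorimetrically at 490 nm and expressed as percent of 2% detergent positive control.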

Vero [7] = assay: Cytotoxicity against African green monkey Vero cells assessed as increase in LDH release at 0.47 to 30 uM incubated for 24 hrs; format: toxicity, cell-based; details: chlorocebus sabaeus, dose 0.47-30 µM; how it was run: as §3
Enterococcus faecalis [8] = assay: Antibacterial activity against Enterococcus faecalis ATCC700802 assessed as inhibition of bacterial growth incubated for 24 hrs by CLSI based method; format: functional
How it was run: (§4)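 Broth microdilution per CLSI. Equal volume of twofold serial compound dilutions added. Incubated stationary at 37 °C for 24 h. MIC taken as lowest concentration giving complete inhibition of visible growth. Oxacillin control for Gram-positives, ceftriaxone for Gram-negatives.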

Enterococcus faecium [9] = assay: Antibacterial activity against Enterococcus faecium ATCC19579 assessed as inhibition of bacterial growth incubated for 24 hrs by CLSI based method; format: functional; how it was run: as §4
Staphylococcus aureus [10] = assay: Antibacterial activity against methicillin-resistant Staphylococcus aureus COL assessed as inhibition of bacterial growth incubated for 24 hrs by CLSI based method; format: functional; how it was run: as §4
Candida albicans = assay: Antifungal activity against Candida albicans SC5314 assessed as inhibition of bacterial growth incubated for 24 hrs by CLSI based method; format: functional
How it was run: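 Broth microdilution per CLSI. It is mixed 1:1 with twofold serial compound dilutions and incubated stationary at 35 °C for 24 h. MIC is read as the lowest concentration with no observable growth.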

Staphylococcus aureus [11] = assay: Antibacterial activity against methicillin-resistant Staphylococcus aureus N315 assessed as inhibition of bacterial growth incubated for 24 hrs by CLSI based method; format: functional; how it was run: as §4
Staphylococcus aureus [12] = assay: Antibacterial activity against methicillin resistant Staphylococcus aureus FPR3757 assessed as inhibition of bacterial growth incubated for 24 hrs in presence of 10% FBS by CLSI based method; format: functional
How it was run: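 CLSI broth microdilution against MRSA FPR3757 (USA300) in Mueller–Hinton broth supplemented with 10% serum (fetal bovine or mouse). Inoculum 10⁶ CFU/mL with twofold serial compound dilutions, stationary incubation at 37 °C for 24 h. MIC read as lowest concentration with complete inhibition of visible growth.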

Cell membrane [13] = assay: Induction of cell membrane damage in Staphylococcus aureus USA300 assessed as mesosome-like membrane inclusions at 1 times MIC measured after 1 hrs by TEM analysis
How it was run: (§5)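 Fixed in glutaraldehyde/paraformaldehyde in cacodylate pH 7.4, post-fixed with osmium tetroxide, stained with uranyl acetate, resin-embedded, thin-sectioned and imaged by TEM.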

Staphylococcus aureus [14] = assay: Antibacterial activity against community-associated methicillin-resistant Staphylococcus aureus USA300 FPR3757 assessed as inhibition of bacterial growth incubated for 24 hrs by CLSI based method; format: functional; how it was run: as §2
Klebsiella pneumoniae = assay: Antibacterial activity against Klebsiella pneumoniae 7117 assessed as inhibition of bacterial growth incubated for 24 hrs by CLSI based method; format: functional; how it was run: as §4
Staphylococcus aureus [15] = assay: Antibacterial activity against methicillin-resistant Staphylococcus aureus NRS71 assessed as inhibition of bacterial growth incubated for 24 hrs by CLSI based method; format: functional; how it was run: as §4
Cell membrane [16] = assay: Induction of cell membrane damage in Staphylococcus aureus USA300 assessed as cross-wall-septum formation with reduced splitting at 1 times MIC measured after 10 mins by TEM analysis; format: subcellular
Enterococcus faecium [17] = assay: Antibacterial activity against Enterococcus faecium DHMC #1 assessed as inhibition of bacterial growth incubated for 24 hrs by CLSI based method; format: functional; how it was run: as §4
Staphylococcus aureus [18] = assay: Antibacterial activity against methicillin-resistant Staphylococcus aureus MW2 assessed as inhibition of bacterial growth incubated for 24 hrs by CLSI based method; format: functional; how it was run: as §4
Enterobacter cloacae = assay: Antibacterial activity against Enterobacter cloacae ND-21 assessed as inhibition of bacterial growth incubated for 24 hrs by CLSI based method; format: functional; how it was run: as §4
Staphylococcus aureus [19] = assay: microbe, parasite or virus in culture; details: USA300 FPR3757, 24 h
Cell membrane [20] = assay: Induction of cell membrane damage in Staphylococcus aureus USA300 assessed as bulging of the septum at 1 times MIC measured after 1 hrs by TEM analysis; how it was run: as §5
[21] = test system: Staphylococcus epidermidis; assay: Antibacterial activity against Staphylococcus epidermidis NIF104003 assessed as inhibition of bacterial growth incubated for 24 hrs by CLSI based method; format: functional; how it was run: as §4
[22] = test system: Staphylococcus epidermidis; assay: Antibacterial activity against Staphylococcus epidermidis NIF104008 assessed as inhibition of bacterial growth incubated for 24 hrs by CLSI based method; format: functional; how it was run: as §4
Enterococcus faecalis [23] = assay: Antibacterial activity against Enterococcus faecalis DHMC #1 assessed as inhibition of bacterial growth incubated for 24 hrs by CLSI based method; format: functional; how it was run: as §4
Cell membrane [24] = assay: Induction of cell membrane damage in Staphylococcus aureus USA300 assessed as membrane wrinkling at 1 times MIC measured after 1 hrs by TEM analysis; how it was run: as §5
Escherichia coli = assay: Antibacterial activity against Escherichia coli DHMC-1 assessed as inhibition of bacterial growth incubated for 24 hrs by CLSI based method; format: functional; how it was run: as §4
Staphylococcus simulans [25] = assay: Antibacterial activity against Staphylococcus simulans assessed as inhibition of cell wall synthesis at 5 times MIC measured upto 60 mins by [3H]-glucosamine incorporation based scintillation counter analysis; format: functional; details: 1 h
How it was run: (§6)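 Aliquots taken 0–60 min, precipitated with ice-cold 10% TCA, filtered, washed, scintillation counted. Percent inhibition is relative to DMSO control at 60 min; triplicate.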

Staphylococcus simulans [26] = assay: Antibacterial activity against Staphylococcus simulans assessed as inhibition of RNA synthesis at 5 times MIC measured upto 60 mins by [3H]-uridine incorporation based scintillation counter analysis; format: functional; details: 1 h; how it was run: as §6
Staphylococcus simulans [27] = assay: Antibacterial activity against Staphylococcus simulans assessed as inhibition of protein synthesis at 5 times MIC measured upto 60 mins by [3H]-L-isoleucine incorporation based scintillation counter analysis; format: functional; details: 1 h; how it was run: as §6
Staphylococcus simulans [28] = assay: Antibacterial activity against Staphylococcus simulans assessed as inhibition of protein synthesis at 0.5 to 5 times MIC measured upto 60 mins by [3H]-L-isoleucine incorporation based scintillation counter analysis; format: functional, organism-based; details: DDE = dose-dependent effect
How it was run: (§7)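 S. simulans was grown in cation-adjusted Mueller–Hinton medium at 37 °C. […] Samples were taken at 0–60 min, precipitated with ice-cold 10% TCA, filtered and counted. Inhibition at 60 min is relative to DMSO control; triplicate.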

Staphylococcus simulans [29] = assay: Antibacterial activity against Staphylococcus simulans assessed as inhibition of DNA synthesis at 5 times MIC measured upto 60 mins by [3H]-thymidine incorporation based scintillation counter analysis; format: functional; details: 1 h; how it was run: as §6
Staphylococcus simulans [30] = assay: Antibacterial activity against Staphylococcus simulans assessed as inhibition of DNA synthesis at 0.5 to 5 times MIC measured upto 60 mins by [3H]-thymidine incorporation based scintillation counter analysis; format: functional, organism-based; details: DDE = dose-dependent effect; how it was run: as §7
Staphylococcus simulans [31] = assay: Antibacterial activity against Staphylococcus simulans assessed as inhibition of RNA synthesis at 0.5 to 5 times MIC measured upto 60 mins by [3H]-uridine incorporation based scintillation counter analysis; format: functional, organism-based; details: DDE = dose-dependent effect; how it was run: as §7

Structure (SMILES)	Activity (Erythrocyte)	MIC (Staphylococcus aureus [3]) [µg/mL]	PPB [5] [%]	Activity (Vero [6]) [%]	Activity (Vero [7])	MIC (Enterococcus faecalis [8]) [µg/mL]	MIC (Enterococcus faecium [9]) [µg/mL]	MIC (Staphylococcus aureus [10]) [µg/mL]	MIC (Candida albicans) [µg/mL]	MIC (Staphylococcus aureus [11]) [µg/mL]	MIC (Staphylococcus aureus [12]) [µg/mL]	MIC (Staphylococcus aureus [14]) [µg/mL]	MIC (Klebsiella pneumoniae) [µg/mL]	MIC (Staphylococcus aureus [15]) [µg/mL]	MIC (Enterococcus faecium [17]) [µg/mL]	MIC (Staphylococcus aureus [18]) [µg/mL]	MIC (Enterobacter cloacae) [µg/mL]	MBC (Staphylococcus aureus [19]) [µg/mL]	MIC [21] [µg/mL]	MIC [22] [µg/mL]	other results
O=c1cc(C(F)(F)F)[nH]c2cc(C(F)(F)F)cc(Nc3ccc(F)c(F)c3)c12	Non-Toxic	< 0.0625																			CC50 [1]: > 32 µg/mL; selectivity ratio [2]: > 500
O=c1cc(C(F)(F)F)[nH]c2cc(C(F)(F)F)cc(Nc3ccc(F)cn3)c12		0.125 (≈ 0.319 µM)	99.8	20	Non-Toxic																solubility kinetic at 6 h [4]: 1 µg/mL (≈ 2.56 µM)
Fc1ccc2c(Nc3ccc(C(F)(F)F)cn3)cc(C(F)(F)F)nc2c1	Non-Toxic	1 (≈ 2.66 µM)																			
O=c1cc(C(F)(F)F)[nH]c2cc(C(F)(F)F)cc(N[C@H]3CC[C@H](C(F)(F)F)CC3)c12	Non-Toxic	0.125 (≈ 0.28 µM)	99.9	20	Non-Toxic	2 (≈ 4.48 µM)	0.25 (≈ 0.56 µM)	< 0.06	> 256	0.125 (≈ 0.28 µM)	4	0.5 (≈ 1.12 µM)	> 128	0.0625 (≈ 0.14 µM)	0.25 (≈ 0.56 µM)	0.125 (≈ 0.28 µM)	> 128	4 (≈ 8.96 µM)	0.125 (≈ 0.28 µM)	0.125 (≈ 0.28 µM)	Activity (Cell membrane [13]): Active; Activity (Cell membrane [16]): Active; Activity (Cell membrane [20]): Active; MIC (Enterococcus faecalis [23]): 0.125 µg/mL (≈ 0.28 µM); Activity (Cell membrane [24]): Active; MIC (Escherichia coli): > 128 µg/mL
FC(F)(F)c1ccc2c(Nc3ccc(Cl)c(Cl)c3)cc(C(F)(F)F)nc2c1		0.0625 (≈ 0.147 µM)				0.5 (≈ 1.18 µM)	0.125 (≈ 0.294 µM)	0.25 (≈ 0.588 µM)	> 256	0.25 (≈ 0.588 µM)	8	0.0625 (≈ 0.147 µM)	> 128	0.25 (≈ 0.588 µM)	0.25 (≈ 0.588 µM)	0.125 (≈ 0.294 µM)	> 128	2 (≈ 4.7 µM)	0.25 (≈ 0.588 µM)	0.125 (≈ 0.294 µM)	inhibition (INH) (Staphylococcus simulans [25]): 100%; inhibition (INH) (Staphylococcus simulans [26]): 100%; inhibition (INH) (Staphylococcus simulans [27]): 100%; inhibition (Staphylococcus simulans [28]): Dde; inhibition (INH) (Staphylococcus simulans [29]): 100%; inhibition (Staphylococcus simulans [30]): Dde; MIC (Enterococcus faecalis [23]): 0.25 µg/mL (≈ 0.588 µM); MIC (Escherichia coli): > 128 µg/mL; inhibition (Staphylococcus simulans [31]): Dde
